Data set [1] is described as follows: Cytotoxicity against human CCD-18Co cells at 5 uM after 24 hrs by MTT assay.
Data set [2] in a line: Cytotoxicity against human CCD-18Co cells at 5 uM after 24 hrs by MTT assay. The class given is cell-based. A digest of the protocol:
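CCD-18Co colon fibroblasts grown in MEM with 10% FBS and HEPES at 37 °C, 5% CO2, seeded overnight at 7 × 10^3 cells/well. MTT added for 3 h at 37 °C, formazan dissolved in DMSO, A570 read with 620 nm background subtraction. Untreated = 100%. Triplicate, ≥3 independent experiments, mean + SEM.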

Data set [3] relates to HT-29. The data set can be described thus: Cytotoxicity against human HT-29 cells at 5 uM after 24 hrs by MTT assay. The format is functional.
The subject of data set [4] is HCT-116. Kind of data set: Cytotoxicity against human HCT116 cells at 5 uM after 24 hrs by MTT assay. The class given is functional, cell-based.
The subject of data set [5] is HT-29. The data set can be described thus: Cytotoxicity against human HT-29 cells after 24 hrs by MTT assay. The class given is functional, cell-based. The settings on record: HT-29, 24 h. The method, boiled down:
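MTT read-out: 3 h at 37 °C, DMSO solubilization, A570 with 620 nm background. Viability relative to untreated control; IC50 derived. Cisplatin in saline run in parallel as positive control. Mean + SEM.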

Calls of active or inactive are those of the source. The rule behind the calls is not given here.

Take `CC(C)=CCC/C(C)=C/C[C@@H]1C[C@]2(CC=C(C)C)C(=O)[C@@](CC=C(C)C)(C(=O)C(C(=O)c3ccc(O)c(O)c3)=C2O)[C@@]1(C)CCC=C(C)C` [OBLONGIFOLIN C]: the Activity result in data set [1] and in data set [2] was “Non-toxic” in each case. Moreover, the result in data set [3] and in data set [4] was Active.

Take `CC(C)=CCC/C(C)=C/C[C@H]1CC(C)(C)OC2=CC(=O)[C@]3(CC=C(C)C)C(=O)[C@@]21CC[C@]3(C)CCC=C(C)C` [GARCICOWIN A]: the Activity result in data set [1] and in data set [2] was “Non-toxic” throughout.

As for `CC(C)=CCC/C(C)=C/C[C@H]1C[C@]2(C/C=C(\C)CCC=C(C)C)C(=O)[C@@](CC=C(C)C)(C(=O)C(C(=O)c3ccc(O)c(O)c3)=C2O)C1(C)C` [OBLONGIFOLIN D], the Activity result in data set [1] and in data set [2] was “Non-toxic” each time. For the same compound, the outcome in data set [3] and in data set [4] was inactive.

On to `CC(C)=CC[C@@H]1C[C@@]23C[C@@H](CC=C(C)C)C(C)(C)[C@](CC=C(C)C)(C(=O)C(C(=O)c4ccc(O)c(O)c4)=C2OC1(C)C)C3=O`, for which the Activity result in data set [1] and in data set [2] was “Non-toxic” in each case. This compound also yielded a half-maximal inhibitory concentration (IC50) in data set [5] of 5.1 µM. The result in data set [3] and in data set [4] was Active.

Take `CC(C)=CCC/C(C)=C/C[C@@H]1C[C@@]2(C/C=C(\C)CCC=C(C)C)C(=O)[C@](CC=C(C)C)(C(=O)C(C(=O)c3ccc(O)c(O)c3)=C2O)C1(C)C` [GUTTIFERONE B]: the Activity entry in data set [1] and in data set [2] was “Non-toxic” in each case. For the same compound, the outcome in data set [3] and in data set [4] was Active.

Turning to `C=C(C)[C@@H]1C[C@]23C[C@H](CC=C(C)C)C(C)(C)[C@](CC=C(C)C)(C(=O)C(C(=O)c4ccc(O)c(O)c4)=C2O[C@H]1C=C(C)C)C3=O` [GARCINIALIPTONE B], the Activity entry in data set [1] is “Non-toxic”; in data set [2] it was “Non-toxic”; in data set [3], 73.8%.

Consider `CC(C)=CC[C@H]1C[C@@]23C[C@@H](CC=C(C)C)C(C)(C)[C@@](CC=C(C)C)(C(=O)C(C(=O)c4ccc(O)c(O)c4)=C2OC1(C)C)C3=O` [CAMBOGIN], for which the Activity result in data set [1] and in data set [2] was “Non-toxic” in each case. Also, the outcome in data set [3] and in data set [4] was Active.

Take `CC(C)=CCC/C(C)=C/C[C@@H]1C[C@]2(CC=C(C)C)C(=O)[C@@](CC=C(C)C)(C(=O)C(C(=O)c3cccc(O)c3)=C2O)[C@@]1(C)CCC=C(C)C` [GARCICOWIN B]: the Activity entry in data set [1] and in data set [2] was “Non-toxic” throughout.

Take `C=C(C)[C@@H]1C[C@]23C[C@@H](CC=C(C)C)C(C)(C)[C@](CC=C(C)C)(C(=O)C(C(=O)c4ccc(O)c(O)c4)=C2O[C@H]1C=C(C)C)C3=O` [GARCICOWIN D]: the values for the Activity result in data set [1], in data set [2] and in data set [3] were “Non-toxic”, “Non-toxic” and 57.7%, respectively.

As for `CC(C)=CCC/C(C)=C/C[C@@H]1C[C@]2(CC=C(C)C)C(=O)[C@@](CC=C(C)C)(C(=O)C(C(=O)c3ccc(O)c(O)c3)=C2O)C1(C)C` [OBLONGIFOLIN B], the Activity result in data set [1] and in data set [2] was “Non-toxic” throughout. Also, the outcome in data set [3] and in data set [4] was Active.

The values above are taken from ChEMBL document CHEMBL1154891, “Cytotoxic acylphloroglucinol derivatives from the twigs of Garcinia cowa” (J Nat Prod, 2010).
